Assay outcomes: PubChem, several laboratories
CSC inhib – cancer stem cell inhibition; cancer stem cell-like cells viability, luminescence; inhibition, % at 7.5 µM; hit rate 1.1% among 300,000; AID 2717; in the data active = inhibition above about 75%; inconclusive = no clear call, values can overlap the other calls; tested in HMLE shEcad cells
Mdm2-MdmX inh – inhibitors of human Mdm2/MdmX interaction. inhibition, % at 8 µM. hit rate 3% among 330,000. SaOS-2 split-luciferase Mdm2/MdmX complementation, luminescence;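 active = inhibition of at least 50% at 8 µM in the primary screen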
Target sequence (O15151 whole entry, looked up): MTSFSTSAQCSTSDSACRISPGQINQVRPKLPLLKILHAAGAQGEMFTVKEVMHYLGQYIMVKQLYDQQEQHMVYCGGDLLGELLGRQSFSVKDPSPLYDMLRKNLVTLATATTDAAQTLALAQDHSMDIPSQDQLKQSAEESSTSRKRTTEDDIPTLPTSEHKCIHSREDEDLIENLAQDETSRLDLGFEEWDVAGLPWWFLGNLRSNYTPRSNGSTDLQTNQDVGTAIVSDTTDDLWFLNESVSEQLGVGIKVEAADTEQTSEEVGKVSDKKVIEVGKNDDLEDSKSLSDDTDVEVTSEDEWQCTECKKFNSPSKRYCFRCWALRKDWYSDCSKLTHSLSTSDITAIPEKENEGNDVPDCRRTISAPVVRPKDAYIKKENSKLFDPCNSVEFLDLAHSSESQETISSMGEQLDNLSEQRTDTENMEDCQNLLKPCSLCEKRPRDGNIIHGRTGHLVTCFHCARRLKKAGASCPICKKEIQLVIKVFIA
Target sequence (Q00987 whole entry, looked up): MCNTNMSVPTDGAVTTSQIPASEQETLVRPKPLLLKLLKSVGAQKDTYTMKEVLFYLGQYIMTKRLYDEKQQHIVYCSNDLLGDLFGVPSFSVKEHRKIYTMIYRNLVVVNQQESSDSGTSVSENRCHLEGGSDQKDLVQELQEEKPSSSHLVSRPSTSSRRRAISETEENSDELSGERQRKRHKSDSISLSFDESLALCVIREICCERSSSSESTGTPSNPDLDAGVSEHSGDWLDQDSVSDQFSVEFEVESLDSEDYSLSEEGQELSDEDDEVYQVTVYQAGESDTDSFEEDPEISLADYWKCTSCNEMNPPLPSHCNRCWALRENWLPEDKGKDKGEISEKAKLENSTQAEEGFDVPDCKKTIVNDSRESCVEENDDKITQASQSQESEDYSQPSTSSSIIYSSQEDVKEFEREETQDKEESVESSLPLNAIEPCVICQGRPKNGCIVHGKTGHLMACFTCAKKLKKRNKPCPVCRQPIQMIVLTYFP
SKKanGAS inh – SKKanGAS growth inhibition. S. pyogenes SKKanGAS, kanamycin growth, BacTiter-Glo, 6 h. inhibition, % at 7.5 µM. hit rate 1.3% among 300,000;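 active = mean replicate score, as percent of positive control median, at least 50; inconclusive = mean below 50 but one replicate at or above 50; inactive = mean and every replicate below 50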;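 note: strain carries kanamycin resistance gene driven by streptokinase promoter and grows in 40 µg/ml kanamycin; loss of luminescence reflects streptokinase promoter inhibition or plain growth inhibition; 0% = median of DMSO wells and 100% = positive control at its reference dose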
T cruzi repl – T. cruzi replication inhibition; hit rate 1.4% among 300,000; inhibition, % (no concentration beside the values); T. cruzi beta-gal in NIH3T3, luminescence, 90 h;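 active = mean inhibition across valid replicates above about 55%, limit read from the data; inconclusive = mean below that limit but half or more replicates reach it; inactive = mean below it, under half of replicates reach it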;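 note: signal also drops with host cell toxicity which is not excluded here; 0% = plate median of DMSO wells and 100% = zero luminescence signal; higher percent means less beta-gal luminescence so fewer parasites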
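assay system = mouse NIH/3T3 fibroblasts infected with β-gal-expressing T. cruzi Tulahuen C4 | input = 5,000 NIH/3T3 host cells per well | buffer or medium = DMEM plus 2% FBS | timing = 3 h host attachment, then at least 90 h co-culture | measured by = GalScreen luminescence, 60 min | evaluation = luminescence reflecting intracellular parasite burden, expressed as percent inhibition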
Beta apoptosis – beta cell apoptosis inhibition | INS-1E cytokine-induced death, ATP luminescence, 48 h; percent of positive-control rescue, neutral wells zero | protection from apoptosis, % (no concentration beside the values) | hit rate 0.8% among 300,000;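 active = Every replicate reaches about 75%, or at least half do and their mean reaches it too, limit read from the data; inconclusive = At least half of replicates reach the limit but their mean does not; inactive = Under half of replicates reach the limit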;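 note: 0% = cytokine-treated negative control wells and 100% = positive control rescue; higher means more ATP so stronger rescue from cytokine killing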
Calb FLC – C. albicans growth modulation with fluconazole | hit rate 0.57% among 300,000 | growth inhibition, % (no concentration beside the values) | C. albicans CaCi-2 (fluconazole-resistant clinical isolate) + fluconazole, Alamar Blue growth, 48 h;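 active = growth inhibition above about 58% in most replicates, limit read from the data, passing the limit was not always enough; inconclusive = exactly half the replicates above a set limit; inactive = most replicates below a set limit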;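 note: all wells also contain fluconazole at 8 µg/ml as a sub-toxic cotreatment; 0% = median of DMSO wells and 100% = median of geldanamycin control wells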
Active calls of the source: *; ? = inconclusive; · = not tested or not shown. Sampled rows, rich in hits. Any-hit rate of the full collection: about 5.7%.

SMILES | CSC inhib | Mdm2-MdmX inh | SKKanGAS inh | T cruzi repl | Beta apoptosis | Calb FLC
NC(=O)c1c(-c2ccc(Cl)cc2Cl)csc1NC(=O)Cc1ccccc1 | 5 | · | 10 | 5 | 96* | 8
O=C(COc1ccc(-n2cnnn2)cc1)Nc1ccc(F)c(Cl)c1 | 7 | 1 | · | · | -5 | ·
Nc1c(C(=O)Nc2ccc(Cl)c(C(=O)O)c2)sc2nc3c(cc12)CCCC3 | 5 | 22 | 2 | -1 | -8 | 1
NC(=O)CC(NC(=O)c1ccc(Br)cc1)c1ccc(N2CCN(c3ccccc3)CC2)c([N+](=O)[O-])c1 (stereo not given) | -19 | 19 | 22 | 5 | · | -21
CCN(CC)S(=O)(=O)c1ccc(Cl)c(C(=O)Nc2ccc(Cl)cc2[N+](=O)[O-])c1 | 7 | 44 | 6 | -9 | 100* | 14
Cc1[nH]c2ccccc2c1C(C[N+](=O)[O-])c1ccco1 (stereo not given) | -15 | 6 | 2 | -2 | -9 | 15
Cn1c(=O)cc(OCC(=O)NC2CCCCC2)c2ccccc21 | -9 | -20 | -10 | 11 | -1 | -11
O=C(NC1CCCC1)C(c1ccncc1)N(Cc1ccccc1)C(=O)c1ccc(-c2ccccc2)[nH]1 (stereo not given) | 15 | 19 | 11 | 61* | · | 3
CCOc1ccc(C(C(=O)NC2CCCCC2)N(CCOC)C(=O)c2snc(C(N)=O)c2N)cc1 (stereo not given) | 1 | 7 | -3 | 2 | -4 | 5
CCC(=O)N1CCN(c2ccc(Cl)cc2NC(=O)c2ccc3c(c2)OCCO3)CC1 | -13 | 25 | -11 | 13 | -3 | 90*
CCCOC(=O)/C(C(N)=NCc1ccccc1)=C(\O)OCCC | 46 | 2 | 9 | 34 | 109* | 0
COc1cccc(C(=O)OCC(=O)Nc2nnc(-c3ccccc3)o2)c1 | -3 | 8 | 68* | -8 | 2 | -3
COC(=O)c1ccc(C(=O)OC)c(NC(=O)CN(C)Cc2cccc(Cl)c2Cl)c1 | 1 | 13 | 69* | 8 | 2 | -4
O=S(=O)(c1ccc(F)c(F)c1F)N1CCN(c2ncnc3sccc23)CC1 | 40 | 31 | · | · | 87* | ·
COc1ccc(C)cc1NC(=O)CSCc1cc(=O)n2c(C)csc2n1 | · | 0 | · | · | · | ·
O=C(NC(=S)NCc1ccccc1Cl)c1cccs1 | · | 19 | · | · | 1 | ·
CC(=O)c1cnc(Nc2ccccc2)s1 | -10 | -10 | 1 | -10 | 1 | 14
CCCc1ccc(C(=O)NNC(=O)c2ccc(Cl)cc2)cc1 | -5 | 1 | 0 | 14 | 3 | 3
O=C1CC(NS(=O)(=O)c2ccc([N+](=O)[O-])cc2)CN1c1ccc(Cl)cc1 (stereo not given) | -8 | 15 | 3 | 62* | 5 | -8
COc1ccc(-c2nn(-c3ccccc3)cc2C(=O)N2CCN(S(=O)(=O)c3cccc(F)c3)CC2)cc1 | · | 34 | 13 | 29 | 6 | -10
Cc1nn(S(=O)(=O)c2ccc(Cl)cc2)c(C)c1Sc1ccc([N+](=O)[O-])cc1 | 7 | · | -4 | 62* | 86* | 15
CCc1ccc(C(=O)NNc2cc(Cl)cc(Cl)c2)cc1 | 20 | 33 | 12 | · | 1 | -2
N#Cc1c(C(F)(F)F)cc(-c2ccco2)nc1SCc1ccncc1 | 7 | 7 | 11 | 62* | -2 | -2
Cc1nc2ccccn2c1C(=O)N/N=C/c1ccc([N+](=O)[O-])o1 | 12 | 28 | · | 71* | -34 | 100*
Clc1ccc(-c2nnc(-c3ccccc3)c(-c3c[nH]c4ccccc34)n2)cc1 | -8 | 0 | 5 | -2 | -9 | -10
SMILES | CSC inhib | Mdm2-MdmX inh | SKKanGAS inh | T cruzi repl | Beta apoptosis | Calb FLC
Fc1ccccc1-c1nnc2n1N=C(c1ccc(OC(F)F)c(OCC3CC3)c1)CS2 | · | -15 | · | · | 8 | ·
CCN(CC)c1ccc(N=Cc2ccccc2[N+](=O)[O-])cc1 | -3 | 20 | 3 | 74* | 100* | 12
O=C(Cn1ncn2nc(-c3ccccc3)cc2c1=O)NCc1ccccn1 | -9 | -12 | -7 | -17 | -13 | 4
CC(C)c1ccc2c(c1)CCC1C(C)(CN)CCCC21C (stereo not given) | 116* | · | 6 | 9 | 63 | 87*
CCOc1ccc(-n2c(SCc3nc(-c4cccs4)no3)nnc2-c2ccncc2)cc1 | · | -3 | -3 | 64* | · | -2
C/C(=N/NC(=O)c1cc(-c2ccccc2)nc2c(Cl)cccc12)c1cccnc1 | 13 | 17 | 90* | 41 | 14 | 64
